Source: PubChem
A selection: hits, their analogues and other compounds. The true share with any hit is near 2.8%.
NPY Y1 blocker: antagonists of human neuropeptide Y receptor Y1 | AID 1040 | hit rate 1% among 200,000 | HEK293-CNG Y1 cells, membrane potential fluorescence; NPY at EC95, then isoproterenol | inhibition, % at 3.6 µM;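 active = inhibition above the campaign mean inhibition of all tested compounds plus 3 SD, cut at about 20% in these data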;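 note: 0% = DMSO wells given NPY plus isoproterenol and 100% = isoproterenol alone without NPY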
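Test system: HEK293 cells co-expressing NPY Y1 receptor and cyclic-nucleotide gated channel; Also added: NPY (25 nM), isoproterenol (1 µM), Ro 20-1724 (25 µM); Compound dosing: one concentration, 3.6 µM, in 0.4% DMSO; Timing: dye 3 h, compound 60 min room temperature, stimulation 45 min; Technique: Membrane-potential fluorescent dye readout.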
NPY-Y2 PAM-ag: potentiators or agonists of human neuropeptide Y receptor Y2; P49146; cells expressing NPY-Y2, potentiator/agonist read-out; activation, % at 3.6 µM; hit rate 0.45% among 220,000; AID 1359; in the data active = activation above about 27%;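 note: cells stimulated with NPY near EC25 plus isoproterenol at EC100; 0% = vehicle plus submaximal agonist and 100% = vehicle plus saturating agonist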
Target sequence (P49146 whole entry, looked up): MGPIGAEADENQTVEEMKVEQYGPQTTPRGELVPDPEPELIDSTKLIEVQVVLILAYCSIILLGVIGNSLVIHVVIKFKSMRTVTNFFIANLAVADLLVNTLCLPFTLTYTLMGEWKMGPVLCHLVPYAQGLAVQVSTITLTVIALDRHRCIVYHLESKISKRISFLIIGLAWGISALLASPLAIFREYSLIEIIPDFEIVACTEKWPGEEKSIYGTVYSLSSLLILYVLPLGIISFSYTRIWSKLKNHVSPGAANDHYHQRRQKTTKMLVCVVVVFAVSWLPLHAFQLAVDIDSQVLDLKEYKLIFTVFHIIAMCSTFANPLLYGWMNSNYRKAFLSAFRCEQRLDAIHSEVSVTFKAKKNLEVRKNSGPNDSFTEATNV
NPY Y2 blocker: antagonists of human neuropeptide Y receptor Y2 | inhibition, % at 2.7 µM | hit rate 0.99% among 140,000 | P49146 | NPY-Y2 expressing cells, antagonist mode; in the data active = inhibition above about 17%;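 note: 0% = vehicle with agonist challenge and 100% = reference antagonist with challenge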
NPY1 pot ag: human NPY-Y1 potentiation or agonism, primary screen; activation, % at 3.6 µM; hit rate 0.37% among 220,000; NPY-Y1 expressing cells, potentiator/agonist activation; AID 1304; in the data active = activation above about 33%, passing the limit was not always enough;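 note: cells stimulated with NPY at EC10 then isoproterenol at EC100; 0% = low agonist plus stimulus and 100% = saturating agonist plus stimulus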
EP2 modulator: modulators of human EP2 prostaglandin E2 receptor; EP2-expressing cells, cAMP HTRF FRET, PGE2 co-stimulation; P43116; hit rate 0.83% among 260,000; induction, % at 25 µM; AID 940;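 active = compounds whose cAMP rise, as percent of the full-agonist control response, exceeds 60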;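 note: rat C6 glioma line stably carrying human EP2 under a CMV promoter; the protocol text gives 20 µM as final concentration; 100% = response of wells given 1 µM PGE2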
PGE2 EP2 inh: blocks the human prostaglandin E2 receptor EP2. P43116. C6 glioma cells expressing human EP2, cAMP TR-FRET; cells stimulated with saturating PGE2. inhibition, % at 25 µM. hit rate 0.52% among 260,000. AID 1422;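 active = percent inhibition above 40 after rounding to a whole number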;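 note: rat C6 glioma host cells with rolipram phosphodiesterase inhibitor present; the protocol text gives 20 µM as final concentration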
NPY-Y1 antag ct: antagonizes human NPY-Y1, counter-screen to NPY-Y2 antagonists; hit rate 19% among 710; inhibition, % at 3.6 µM; shares compounds with NPY Y2 blocker; AID 1256; cell-based NPY-Y1 antagonism counterscreen; in the data active = inhibition above about 20%;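 note: cells challenged with NPY then isoproterenol with cAMP sensed through a CNG channel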
NPY-Y2 ant conf: confirmation of human neuropeptide Y receptor Y2 antagonists | shares compounds with NPY Y2 blocker | HEK293 NPY-Y2 CNG channel, membrane potential fluorescence | inhibition, % at 2.8 µM | hit rate 32% among 710 | AID 1257;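 active = mean inhibition of triplicate wells above the hit cutoff set in the primary screen, cut at about 17% in these data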;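 note: 0% = DMSO with NPY challenge and 100% = BIIE0246 high control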
* hit, by the source's call; . = no result given.

SMILES | NPY Y1 blocker | NPY-Y2 PAM-ag | NPY Y2 blocker | NPY1 pot ag | EP2 modulator | PGE2 EP2 inh | NPY-Y1 antag ct | NPY-Y2 ant conf
N=c1c(C(=O)NCc2ccccc2)cc2c(=O)n3ccccc3nc2n1Cc1ccco1 | 10 | 6 | 23* | 5 | -17 | 11 | 6 | 5
Cn1c(=O)c(NCCO)c2c3c(cccc31)C(=O)c1ccccc1-2 | 0 | 7 | 4 | 8 | 8 | 25 | . | .
O=C(Cc1ccccc1)Nc1scc(-c2ccccc2)c1C(=O)N1CCOCC1 | -1 | -17 | 3 | 15 | -30 | 8 | . | .
CC(=O)Nc1ccc(S(=O)(=O)Nc2nc3ccccc3nc2-n2ccc(=NC(=O)c3ccccc3)cc2)cc1 | . | -4 | . | -19 | -15 | 6 | . | .
Cc1ccc(NC(=O)c2cc(N(C)C)ccc2[P+](=O)O)cc1 | 3 | 6 | 21* | 1 | 25 | 2 | 5 | 0
Cc1ccc(OCCCCN(C)Cc2ccccc2)c(Br)c1 | 11 | -16 | 18* | -41 | -30 | 7 | 13 | 18*
c1coc(CNc2nc(N3CCCCC3)nc3ccccc23)c1 | 19 | -8 | 26* | -23 | -4 | 10 | 18 | 15
COc1cccc2c1c(NC(=O)c1cc(C)on1)nn2C | . | -11 | . | -22 | -15 | 11 | . | .
CNC(=O)c1ccsc1NC(=O)c1ccc(S(=O)(=O)N2CCCc3ccccc32)cc1 | 8 | -1 | 17* | -57 | -54 | 7 | 31* | 39*
O=C(Cn1c(N2CCN(c3ccccc3)CC2)nc2ccccc21)c1ccccc1 | -4 | 2 | 18* | 4 | 15 | . | -4 | -5
O=C(O)CCN1CCCC1=O | . | . | . | . | 5 | 7 | . | .
CCOc1ccc(Oc2c(/C=N/NC(C)=O)c(C)nn2-c2ccccc2)cc1 | 12 | -11 | 32* | -56 | 14 | 6 | 16 | 31*
Cc1ccccc1NC(=O)CSc1nnc2cc(C)c3ccccc3n12 | . | . | . | . | -10 | 8 | . | .
COC(=O)c1c(-c2ccc(F)cc2)csc1NC(=O)c1ccco1 | 11 | -10 | 25* | -6 | 44 | 12 | 11 | 12
O=C(CN1N=C(c2ccccc2)Cn2c(cc3sccc32)C1=O)NCc1ccccc1 | . | . | . | . | -6 | . | . | .
O=C1C2CC=C(Cl)CC2C(=O)N1CC1Cc2ccccc2CO1 (centres undefined) | 11 | -26 | 28* | -5 | 15 | 9 | 9 | 23*
COc1cccc(N2C(=O)N(c3cccc(Cl)c3)C3CS(=O)(=O)CC32)c1 (centres undefined) | . | . | . | . | -63 | 4 | . | .
Nc1ccc2c(c1)C(=O)C(=O)c1ccccc1-2 | 9 | -3 | 48* | -9 | 7 | 30 | 17 | 35*
COc1ccc(N(Cc2cc(=O)[nH]c3ccccc23)C(=O)CCC(=O)O)cc1 | . | . | . | . | 8 | 10 | . | .
COC(=O)c1c(C)oc2ccc(N(C(=O)c3ccncc3)S(=O)(=O)c3ccc4ccccc4c3)cc12 | 3 | -31 | 23* | -18 | 8 | 4 | 19 | 31*
COc1ccc(OCc2n(CC(=O)OC3CC(C)CCC3C(C)C)c3ccccc3[n+]2C)cc1 (centres undefined) | . | -52 | . | -105 | -1 | 7 | . | .
COCCCN1C(=O)C(O)=C(C(C)=O)C1c1ccc(C(C)C)cc1 (centres undefined) | . | . | . | . | -9 | 13 | . | .
CC[C@@H](Cn1ncc2ccccc2c1=O)NC(=O)Cc1cc(OC)ccc1OC | . | . | . | . | -17 | 9 | . | .
Cc1nc(-c2ccccc2)sc1C(=O)CSc1ccc(Cl)cc1 | 17 | -3 | 20* | -12 | 1 | 11 | 14 | 25*
COc1ccc(-c2c[n+](CC(=O)c3ccccc3)c3n2CCCCC3)cc1 | . | 15 | . | 9 | -1 | 9 | . | .
Cc1cccc(-c2noc(CN(C(=O)C(c3ccccc3)c3ccccc3)C(C)C)n2)c1 | 18 | -14 | 17* | 1 | 9 | 4 | 8 | 4
COc1cc(C)c(C2C(C#N)=C(N)Oc3n[nH]c(C)c32)cc1C (centres undefined) | . | . | . | . | -120 | 15 | . | .
